Rows were chosen to be rich in hits. Some 2.3% of all compounds tested hit in one or more screens of this group.
TRPC4 block: inhibitors of mouse TRPC4 channel | Q9QUQ5 | HEK293 TRPC4beta/mu-opioid, DAMGO-evoked Fluo4 calcium flux; stronger effect = lower value | B-score at 10 µM | 300,000 compounds, 0.39% hits | AID 2247;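 active means B-score over 3 SD under the library average, no early fluorescence shift, positive overall ratio signal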
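Assay system: TRPC4beta/mu-opioid receptor HEK293 cell line; compound dosing: single concentration per test compound; detection: Fluo4 Ca2+ flux fluorescence; evaluation: per-well B score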
TRPC4 agonist: activators of mouse TRPC4 channel; HEK293 TRPC4beta/mu-opioid, Fluo4 calcium fluorescence; stronger effect = higher value; 310,000 compounds, 0.49% hits; AID 2237; B-score at 10 µM; Q9QUQ5;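 active means B-score above 5 SD of library B-scores, and initial fluorescence ratio not above library mean plus 5 SD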;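 further: positive B-score marks a calcium rise read as TRPC4 activation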
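Assay system: HEK293 stable line with TRPC4beta plus mu-opioid receptor. Times: dye 45 min RT, read 110 s. Measured by: kinetic Fluo4 calcium fluorescence. Measure: B score of integrated ratio. Controls: assay buffer as low control, maximal DAMGO as high control.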
TRPC6 inh: inhibitors of mouse TRPC6 channel. Q61143. HEK293-TRPC6, membrane potential dye, ACh-evoked depolarization; stronger effect = lower value. B-score at 10 µM. 310,000 compounds, 1.1% hits. AID 2553;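 active means B-score under library mean minus 3 SD, initial fluorescence not abnormally high, positive integrated signal ratio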;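 further: B-score derived from integrated fluorescence ratio over the kinetic read; more negative B-score means stronger inhibition of depolarization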
Target sequence (Q61143 whole entry, looked up): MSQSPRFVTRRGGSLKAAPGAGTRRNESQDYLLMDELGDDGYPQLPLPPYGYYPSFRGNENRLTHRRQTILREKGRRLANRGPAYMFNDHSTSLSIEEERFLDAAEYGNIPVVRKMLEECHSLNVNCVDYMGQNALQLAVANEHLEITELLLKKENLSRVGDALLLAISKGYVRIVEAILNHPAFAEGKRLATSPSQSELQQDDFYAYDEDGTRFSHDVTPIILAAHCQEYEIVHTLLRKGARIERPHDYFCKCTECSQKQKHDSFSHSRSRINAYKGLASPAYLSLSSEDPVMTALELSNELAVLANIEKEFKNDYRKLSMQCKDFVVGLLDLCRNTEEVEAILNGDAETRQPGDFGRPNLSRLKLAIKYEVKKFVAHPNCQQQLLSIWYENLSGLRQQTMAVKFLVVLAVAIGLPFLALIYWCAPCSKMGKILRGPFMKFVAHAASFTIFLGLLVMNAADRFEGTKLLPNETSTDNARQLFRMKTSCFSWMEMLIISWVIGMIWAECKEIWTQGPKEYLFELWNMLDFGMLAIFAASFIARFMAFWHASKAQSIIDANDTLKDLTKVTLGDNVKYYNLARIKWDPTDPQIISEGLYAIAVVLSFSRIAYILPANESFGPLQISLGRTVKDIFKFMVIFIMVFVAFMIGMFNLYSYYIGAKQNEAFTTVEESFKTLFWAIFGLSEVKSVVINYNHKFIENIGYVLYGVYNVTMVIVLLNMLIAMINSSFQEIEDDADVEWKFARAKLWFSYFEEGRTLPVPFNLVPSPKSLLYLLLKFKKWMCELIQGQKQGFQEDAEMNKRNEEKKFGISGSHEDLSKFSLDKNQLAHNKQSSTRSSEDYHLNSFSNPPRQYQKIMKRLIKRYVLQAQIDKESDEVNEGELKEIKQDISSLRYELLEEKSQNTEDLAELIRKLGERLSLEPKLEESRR
TRPC6 activator: mouse TRPC6 channel activation; 310,000 compounds, 0.13% hits; B-score at 10 µM; HEK293-TRPC6 membrane potential dye fluorescence; stronger effect = higher value; Q61143;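 active means B-score of the integrated fluorescence ratio above library mean plus 3 SD, and starting fluorescence ratio within library mean plus 5 SD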;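 further: higher score means more depolarization so channel activation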
TRPC4 potent: allosterically enhances the mouse TRPC4 cation channel; Q9QUQ5; HEK293 TRPC4beta/mu-opioid, DAMGO EC20, Fluo-4 Ca2+ flux; stronger effect = higher value; B-score at 10 µM; 310,000 compounds, 0.42% hits;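 active means B-score of calcium response area above 5 SD of library B-scores, with initial fluorescence ratio within 5 SD of library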;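 further: B-score of integrated fluorescence ratio over time as area under calcium response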
An asterisk follows results filed as active; i = inactive.

SMILES | TRPC4 block | TRPC4 agonist | TRPC6 inh | TRPC6 activator | TRPC4 potent
CC(=O)N/C(=N/c1nc(C)cc(C)n1)Nc1cccc(C)c1C | i | i | i | i | i
Cc1ccc(C(=O)NCCCNCCCNC(=O)c2ccc(C)nc2)cn1 | i | i | i | i | i
CCN(c1nc(N)c(C(=O)N=C(N)N)nc1Cl)C(C)C | i | 100* | i | i | i
COc1ccc(C2(c3ccc(O)cc3O)CC(c3ccccc3Cl)NC(=S)N2)cc1 (stereo unspecified) | i | i | i | i | 11*
Fc1ccc(Oc2ccnc(Cl)n2)c(Cl)c1 | i | i | i | i | i
O=C(COc1ccc(Br)cc1)Nc1cc(S(=O)(=O)N2CCCCC2)ccc1N1CCCCC1 | i | i | i | i | i
Cc1onc(-c2ccccc2)c1C(=O)NNC(=S)NC(=O)/C=C/c1cccs1 | i | 52* | i | i | i
Cc1cc(OCCNCCO)cc(C)c1Cl | i | 94* | i | i | 26*
COC(=O)c1ccc(C(=S)N2CCCCC2)cc1 | i | i | i | i | i
CC1CCCN(C2=C(NS(=O)(=O)c3ccc(Br)cc3)C(=O)c3ccccc3C2=O)C1 (stereo unspecified) | i | i | i | i | 16*
Cc1cccc(C(=O)NC(=S)NNC(=O)c2ccccc2Cl)c1 | i | 294* | i | i | i
COC(=O)C1=C(CCc2ccccc2)NC(=O)NC1c1ccc(C#N)cc1 (stereo unspecified) | i | i | i | i | i
Cc1c(C(=O)N2CCCC2)oc2c1-c1nn(CC(=O)NCCCN3CCCCC3)cc1CC2 | i | i | i | i | 11*
CC(=O)N1CCN(c2ccccc2NC(=O)c2cccs2)CC1 | -6* | i | i | i | i
CCOc1ccc(NC(=O)CC(c2ccccc2)c2ccc(F)cc2)cc1 (stereo unspecified) | i | i | i | i | i
O=C(CN1CCN(Cc2ccc(Cl)cc2)C1=O)NCCCN1CCOCC1 | i | i | i | i | i
Nc1ccc(C(=O)N/N=C/c2cn(Cc3ccccc3F)c3ccccc23)cc1 | i | i | i | i | 11*
Cc1ccc(Cl)cc1NC(=O)CCC(=O)O | i | i | i | i | i
O=C(c1ccc2c(c1)OCCO2)N1CCN(c2ncc(C(F)(F)F)cc2Cl)CC1 | i | 49* | i | i | i
Cc1ccc(NC(=O)CCN2CCC(Cc3ccccc3)CC2)cc1 | i | 96* | i | i | i
CCN(CC)CCCN(C(=O)c1cccs1)c1nc(-c2ccc(OC)cc2)cs1 | i | i | i | i | i
CCCN(CC(=O)Nc1ccccc1Br)CC(=O)Nc1ccc(F)c(F)c1F | i | i | i | i | 12*
C=CCN(CC=C)CCOc1ccc2ccccc2c1 | i | i | i | i | i
CCC1CCCCN1Cc1nc2c(c(=O)n(C)c(=O)n2C)n1Cc1ccccc1 (stereo unspecified) | -6* | i | i | i | i
Cc1cc(NC(=O)C(C)SCC(=O)O)no1 (stereo unspecified) | i | i | i | i | i
SMILES | TRPC4 block | TRPC4 agonist | TRPC6 inh | TRPC6 activator | TRPC4 potent
OCC1(CCCc2ccccc2)CCN(Cc2cc(F)ccc2F)CC1 | -7* | i | i | i | i
COCCn1c(SCc2nc3ccccc3c(=O)[nH]2)nc2ccccc2c1=O | i | i | i | i | i
COc1ccc(OCCNC(=O)C(c2ccccc2)c2ccccc2)cc1 | i | i | i | i | i
CC(C)Oc1ccc(S(=O)(=O)N2CCOCC2)cc1NC(=O)c1ccc(N2CCCC2=O)cc1 | i | i | i | i | i
CCOc1ccc(-c2c(C(=O)N/N=C/c3ccsc3)nnn2-c2nonc2N)cc1 | i | i | i | i | i
Nc1nc(CSc2ccccn2)nc(Nc2ccccc2)n1 | i | i | i | i | i
O=c1c2[nH]c3ccccc3c2ncn1C1CCCCC1 | i | i | i | i | i
Cc1ccccc1OCC(=O)Nc1cc(S(=O)(=O)N2CCCCC2)ccc1N1CCN(C)CC1 | i | 84* | i | i | i
CCOc1ccc(S(=O)(=O)N2CCN(C(=S)NC3CC3)CC2)cc1 | i | i | i | i | 18*
Oc1c(C=C2N=c3ccccc3=N2)sc(=S)n1-c1ccccc1 | i | i | i | i | i
CCN(C(=O)c1cnc(NC(C)C)cc1C(F)(F)F)c1ccc(Cl)cc1Cl | -6* | i | i | i | i
N=c1c(C(=O)NC2CCCCC2)cc2c(=O)n3ccccc3nc2n1CCc1ccccc1 | i | i | -5* | i | i
Cc1noc(C)c1COC(=O)[C@@H](NC(=O)c1ccccc1Cl)C(C)C | i | i | i | i | 48*
CCOC(=O)C1=C(N)OC2=C(C(=O)CC(C)(C)C2)C1c1ccc(CC)s1 (stereo unspecified) | i | i | i | i | 16*
COc1ccccc1CCC(=O)OCC(=O)Nc1ccc(C(N)=O)cc1 | i | i | i | i | i
Cc1ccccc1Nc1cc(C)c2c(O)cccc2n1 | i | 72* | i | i | i
O=c1ccc(-c2nc3ccccc3n2Cc2ccccc2Cl)c[nH]1 | i | i | i | i | i
Cc1ccc(/C=C2\SC(N3CCCCC3)=NC2=O)cc1 | i | i | i | i | 12*
CN1CCN(c2ccc(NC(=O)c3ccc(-c4cccc([N+](=O)[O-])c4)o3)cc2)CC1 | i | 167* | i | i | i
CC(=O)Nc1ccc(S(=O)(=O)Nc2nc3ccccc3nc2-n2ccc(=NC(=O)c3ccc(F)cc3)cc2)cc1 | i | i | i | i | i
CC(C)N(Cc1ccccc1)CC(O)COc1ccc(S(=O)(=O)N2CCOCC2)cc1Cl (stereo unspecified) | i | i | i | i | i
CCCN(CCC(=O)Nc1cc(OC)cc(OC)c1)CC1CC1 | i | 162* | i | i | i
